Experimental data of several laboratories.
Protocols differ between the studies behind these lines.
Read-out: tubulin polymerisation
Action: inhibitor

SMILES | technique | pH | IC50 [µM]
CCCOc1ccc(Nc2cc(C)nc3ccc(Cl)cc23)cc1 |  |  | > 100
COc1cc2c(cc1O)CCN(Cc1cc(OC)c(OC)c(OC)c1)C2 | absorbance |  | > 20
COc1ccc(C(=O)c2cc3c(-c4ccccc4)c(O)ccc3o2)cc1 | absorbance |  | 2.8
COc1ccc(S(=O)(=O)c2ccccc2)c(OC)c1OC | absorbance | pH 6.6 | > 40
COc1ccc(N(C)c2nc(C)nc3c2CCC3)cc1 | absorbance |  | 1.6
CCCOc1ccc(N(C)c2cc(C)nc3ccc(Cl)cc23)cc1 |  |  | 5.4
COc1ccc(/C=C\c2cc(OC)c(OC)c(OC)c2)cc1O | absorbance |  | 1.4
COc1ccc(Sc2ccccc2)c(OC)c1OC | absorbance | pH 6.6 | > 40
COc1ccc(N(C)c2nc(C)nc3c2C[C@@H](C)C3)cc1 (racemic) | absorbance |  | 1.9
COc1cc2c(cc1OS(N)(=O)=O)CCN(Cc1cc(OC)c(OC)c(OC)c1)C2 | absorbance |  | > 20
COc1ccc([S+]([O-])c2ccc(OC)c(OC)c2OC)cc1 (centres unmarked) | absorbance | pH 6.6 | > 40
